Experimental data pooled from the literature.
Each line is one published result; the experiments were not run side by side.
BCHE: Cholinesterase (BCHE, Equus caballus, UniProt P81908)
Tyrosine-protein phosphatase YopH: Tyrosine-protein phosphatase YopH (Yersinia enterocolitica, UniProt P15273)

COc1cccc(CN2CCC(CN3Cc4cc(OC)c(OC)cc4C3=O)CC2)n1 — inhibition (BCHE; enzyme activity; inhibitor; Ellman; 1 µM): -2%
Nc1ncc(-c2nc(N3CCOCC3)nc(N3CCOCC3)n2)c(C(F)F)n1 — remaining binding (Ribosomal protein S6 kinase alpha-3, C-terminal kinase domain (RPS6KA3, Homo sapiens, UniProt P51812); binding; competition with immobilised ligand; 10 µM): 84%
COc1ncccc1-c1cnn2ccc(N3CCN(C(=O)OC(C)C)CC3)nc12 — remaining binding (Serine/threonine-protein kinase MRCK alpha (CDC42BPA, Homo sapiens, UniProt Q5VT25); binding; competition with immobilised ligand; 1 µM): 72%
[O]=[V]([S]c1cccc[n+]1[O-])[S]c1cccc[n+]1[O-] — inhibition (Tyrosine-protein phosphatase YopH; enzyme activity; inhibitor; 25 µM): 99.5%
C#Cc1n[nH]c2c(-c3cn(C(C)c4ccccn4)c(=O)[nH]c3=O)cc(F)cc12 (centres unmarked) — inhibition (Mitogen-activated protein kinase kinase kinase 9 (MAP3K9, Homo sapiens, UniProt P80192); enzyme activity; inhibitor; 1 µM): 5%
O=S(=O)([O-])[O-].[O]=[V+2] — inhibition (Tyrosine-protein phosphatase YopH; enzyme activity; inhibitor; 25 µM): 99.7%
CCN(CC)CCCC[C@H](NC(=O)[C@H](CC(C)C)NC(=O)[C@H](C)NC(=O)[C@H](Cc1ccccc1)NC(=O)c1ccc(C(C)(C)C)cc1)C(=O)N[C@@H](CO)C(=O)OC — ΔTm (Transcription initiation factor TFIID subunit 1, BD2 (TAF1, Homo sapiens, UniProt P21675); thermal stability; DSF; 25 µM): 0.62 °C
COc1cc2c(cc1OC)C(=O)N(CC1CCN(CC3CCNC3)CC1)C2 (centres unmarked) — inhibition (BCHE; enzyme activity; inhibitor; Ellman; 1 µM): -13.6%
